Paper PMC3356144 (Frontiers in Oncology, 2011)
“Also recorded” adds a separate entry of the source. Values belong to the compound of their own block, whether it stands above or below them.

What was measured:
[1] = tested on: human prostate cancer tissue; assay: Displacement of 17e staining of prostate tissue by calyculin A; assay type: binding; details: calyculin A 1 μM pretreatment 10 min, then 17e 10 μM 1 h
Method in brief: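 Serial sections of human prostate tissue. One section stained with 10 μM test compound for 1 h. The adjacent section was pretreated with 1 μM calyculin A for 10 min before the same staining. Compound fluorescence intensity imaged and compared between paired sections.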

[2] = target: MLCP purified from pig aorta smooth muscle (Sus scrofa, UniProt P61292); assay: MLCP/32P-MLC dephosphorylation inhibition assay; assay type: biochemical
Method in brief: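 MLCP purified from pig aorta (PP1C plus truncated 60-kDa MYPT1). Substrate was chicken gizzard LC20 pre-labelled with [γ-32P]ATP. Reaction: 0.5 μM 32P-LC20, 50 nM MLCP, 0.1 nM okadaic acid, 1 mM DTT, 0.03% Brij35, 25 mM MOPS pH 7.0, with varied compound. Run 10 min at 30°C, stopped with TCA/BSA, released 32P counted. No-enzyme set as 0% and uninhibited as 100%; duplicates; IC50 by nonlinear regression.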

Solubility = assay type: physicochemical
LNCaP cells [3] = assay: Growth inhibition; assay type: cell-based, human
Method in brief: (§1)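 LNCaP seeded at 20,000 cells/well overnight in RPMI with 10% FBS, 1% L-glutamine, 1% pen/strep and 0.1 nM DHT. CWR22Rv1 (20,000/well), DU145 and PC-3 (5,000/well) seeded in the same medium without DHT. Treated with test compound in serum-free medium, five wells per concentration, for 48 h; vehicle was 0.001% DMSO. Viability read by WST-8 after 2 h at 450 nm (reference 655 nm). Initial-plating value subtracted, percent growth versus control calculated, GI50 derived; n = 5, SEM.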

CWR22Rv1 cells [4] = assay: Growth inhibition; assay type: cell-based; details: Homo sapiens, CWR22Rv1, 48 h, CWR22Rv1 (CWR), 48 h treatment
Method in brief: as §1

DU145 cells [5] = assay: Growth inhibition; assay type: cell-based; details: Homo sapiens, DU-145, 48 h, DU145, 48 h treatment
Method in brief: as §1

PC-3 cells [6] = assay: Growth inhibition; assay type: cell-based; details: Homo sapiens, PC-3, 48 h, PC-3, 48 h treatment
Method in brief: as §1

LNCaP cells [7] = assay: BrdU uptake assay, LNCaP; assay type: cell-based, human; details: 1 μM, 24 h
Method in brief: (§2)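 Cells seeded overnight in six-well plates: LNCaP 500,000/well, DU145 and PC-3 200,000/well. Treated with 1 μM test compound in serum-free medium for 24 h, then BrdU pulsed 1 h. Cells trypsinized, fixed in 4% formaldehyde 10 min, permeabilized, and labelled with FITC anti-BrdU 1 h at 25°C. Analysed by flow cytometry against untreated control; n = 3, mean ± SEM.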

DU145 cells [8] = assay: BrdU uptake assay, DU145; assay type: cell-based, human; details: DU145, 1 μM, 24 h
Method in brief: as §2

PC-3 cells [9] = assay: BrdU uptake assay, PC-3; assay type: cell-based, human
Method in brief: as §2

PC-3 cells [10] = assay: Cell cycle analysis by FACS, PC-3; assay type: cell-based, human; details: 1 μM
Method in brief: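 PC-3 seeded at 200,000 cells/well in six-well plates overnight, then serum-starved 24 h. Treated with 1 μM test compound; controls kept in serum-free medium. Incubated 6, 24 or 48 h, then trypsinized, ethanol-fixed and analysed for cell-cycle distribution by FACS. Values averaged from three independent experiments.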

CWR22Rv1 cells [11] = assay: Cell cycle analysis by FACS, CWR22RV1; assay type: cell-based, human; details: CWR22RV1, 24 h
LNCaP cells [12] = assay: Cell cycle analysis by FACS, LNCaP; assay type: cell-based, human
PC-3 cells [13] = assay: Analysis of actin disruption; assay type: cell-based, human
Method in brief: (§3)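 PC-3 seeded at 100,000 cells/dish in RPMI with 10% FBS and left to adhere 48 h. LNCaP seeded at 200,000 cells/dish and left 24 h in RPMI with 10% FBS and 0.1 nM DHT. Medium replaced with test compound (250 nM–5 μM) for 2 h. Cells fixed in 4% formaldehyde 10 min, permeabilized with 0.1% Triton X-100 30 min, stained with Alexa Fluor–phalloidin 10 min, then imaged against untreated controls.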

LNCaP cells [14] = assay: Analysis of actin disruption; assay type: cell-based, human; details: 2 h, 250 nM up to highest dose 5 μM
Method in brief: as §3

PC-3 cells [15] = assay: Chemotaxis assay; assay type: cell-based, human; details: IGF-1 attractant
Method in brief: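 96-well Boyden chamber with 8-μm porous membrane. 200,000 PC-3 cells per upper well in serum-free medium with test compound. Lower wells held IGF-1 plus the same compound concentration; serum-free medium served as negative control. Incubated overnight at 37°C, 5% CO2. Membrane fixed and Diff-Quik stained, upper-surface cells scraped off, absorbance read at 595 nm; n = 5, mean ± SEM.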

PC-3 cells [16] = assay: Cellular morphology after treatment; assay type: cell-based, human; details: PC-3, 1 μM, 24 h

Sequence of MLCP purified from pig aorta smooth muscle (P61292 2-327 limits assumed): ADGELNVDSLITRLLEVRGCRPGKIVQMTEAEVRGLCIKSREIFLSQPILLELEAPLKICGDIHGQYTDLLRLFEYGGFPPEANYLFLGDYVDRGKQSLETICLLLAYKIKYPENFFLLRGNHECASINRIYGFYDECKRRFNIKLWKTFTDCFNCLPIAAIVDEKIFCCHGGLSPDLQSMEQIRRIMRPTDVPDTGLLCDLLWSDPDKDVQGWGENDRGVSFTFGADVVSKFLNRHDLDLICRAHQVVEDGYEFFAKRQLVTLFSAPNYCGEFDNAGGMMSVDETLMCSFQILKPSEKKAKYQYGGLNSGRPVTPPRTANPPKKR

Compound: COC[C@@H]([C@H](O)[C@H](O)C(=O)NCC[C@H](C)c1nc(/C=C/C[C@@H]2O[C@]3(C[C@@H](O)[C@@H]2C)O[C@H]([C@H](C[C@H](O)[C@H](C)[C@H](O)[C@H](C)/C=C(C)/C(C)=C/C=C/C(C)=C\C#N)OC)[C@H](OP(=O)(O)O)C3(C)C)co1)N(C)C [calyculin A]
Reduction in fluorescence intensity due to 17e (17e binding) [1]: 60%

Compound: COc1cccc(-c2ccc(C(=O)Oc3ccc(-c4csc(NC(=N)N)n4)cc3)cc2)c1 [10a, 3′-methoxy-biphenyl-4-carboxylic acid 4-(2-guanidino-thiazol-4-yl)-phenyl ester]
IC50 [2]: 12 µM | Solubility (relative) (Solubility): much lower solubility than 17e

Compound: COc1ccc(-c2csc(N=C(N)N)n2)cc1 [13m, N-[4-(4-methoxy-phenyl)-thiazol-2-yl]-guanidine]
IC50 [2]: 840 µM

Further lines, with some results ahead:

IC50 [2]: 485 µM
Compound: Nc1nc(-c2ccc(OC(=O)c3ccc(-c4ccccc4)cc3)cc2)cs1 [14a, biphenyl-4-carboxylic acid 4-(2-amino-thiazol-4-yl)-phenyl ester]

Solubility (relative) (Solubility): much lower solubility than 17e
Compound: N=C(N)Nc1nc(-c2ccc(NC(=O)c3ccc4ccccc4c3)cc2)cs1 [13h, naphthalene-2-carboxylic acid [4-(2-guanidino-thiazol-4-yl)-phenyl]-amide]

GI50 of CRPC cell lines compared to AD prostate cells (LNCaP cells [3]; CRPC lines (CWR22Rv1, DU145, PC-3) versus LNCaP): four-fold lower | GI50 (LNCaP cells [3]; Homo sapiens, LNCaP, 48 h, 48 h treatment): ~2 µM | GI50 (DU145 cells [5]): ~0.5 µM | GI50 (PC-3 cells [6]): ~0.5 µM | Solubility (relative) (Solubility): higher solubility
Compound: CN(C)c1cccc2c(S(=O)(=O)Oc3ccc(-c4csc(NC(=N)N)n4)cc3)cccc12 [17e, 5-dimethylamino-naphthalene-1-sulfonic acid 4-(2-guanidino-thiazol-4-yl)-phenyl ester]
GI50 (CWR22Rv1 cells [4]): ~0.5 µM | DNA synthesis (BrdU incorporation) (LNCaP cells [7]): unaffected | BrdU incorporation compared to control (DU145 cells [8]): ~ 40% | Reduction in DNA synthesis as measured by BrdU uptake (PC-3 cells [9]; PC-3): 10 fold | BrdU incorporation compared to control (PC-3 cells [9]; PC-3, 1 μM, 24 h): ~ 10% | Cell cycle effect (PC-3 cells [10]; 6 h): increased S and G2/M populations | Cell cycle effect (PC-3 cells [10]; 24 h): complete cell cycle arrest in the G2/M phase | Cell death (SubG1 population) (PC-3 cells [10]; 48 h): increase in cells death | Cell cycle effect (G2/M arrest persistence) (PC-3 cells [10]; through 48 h): continued unchanged | Cell cycle effect (CWR22Rv1 cells [11]): G2/M arrest | Cell cycle effect (LNCaP cells [12]): little change from control | Actin disruption compared to control (PC-3 cells [13]; PC-3, 2 h, 250 nM, 1 μM and 5 μM): increasing amounts of actin disruption | Concentration at which actin disruption begins (PC-3 cells [13]; PC-3, 2 h treatment): 250 nM | F-actin disruption (LNCaP cells [14]): did not show any disruption of the F-actin network; also recorded: no actin disruption; also recorded: did not demonstrate any F-actin disruption | Migration of PC-3 cells (PC-3 cells [15]; 3 μM): reduced to the same level as wells that contained only serum free media | Migrated cells compared with IGF-1 alone (PC-3 cells [15]; 5 μM): three times fewer cells | Migration of PC-3 cells through the membrane (PC-3 cells [15]; increasing drug concentrations): dose dependent decrease | Cellular morphology (PC-3 cells [16]): became more spherical

IC50 [2]: 74 µM
Compound: N=C(N)Nc1nc(-c2ccc(OC(=O)c3ccc(-c4ccccc4)cc3)cc2)cs1 [13a, biphenyl-4-carboxylic acid 4-(2-guanidino-thiazol-4-yl)-phenyl ester]
